Laboratory results from the EternaBench riboswitch data.

Test system: MS2 coat protein
Assay: apparent Kd, MS2 coat protein; higher = weaker binding; RNA-MaP array; FMN 200 µM where present
Summary of the method: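 Stalled E. coli RNA polymerase transcribed the designs on Illumina sequencing-chip clusters. SNAP-549-labelled MS2 coat protein was titrated from 0.7 or 1.5 nM, doubling to 3 µM, without and then with constant ligand, in 100 mM Tris-HCl pH 7.5, 80 mM KCl, 4 mM MgCl2, BSA, DTT, yeast tRNA and Tween-20. Per-cluster binding curves were fitted to green signal normalised to red-channel RNA signal and control-cluster median Fmax. The apparent Kd is the median of the filtered fits.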

[1] = designed as: ON switch for flavin mononucleotide, no ligand
[2] = ligand present: flavin mononucleotide, designed as: ON switch for flavin mononucleotide
[3] = designed as: OFF switch for flavin mononucleotide, no ligand
[4] = ligand present: flavin mononucleotide, designed as: OFF switch for flavin mononucleotide

## CUGUCGAUAUCAGGAUAUCGUUUACAUACAUGAGGAUCACCCAUGUAGAUGAUCAGCCUAAUAUACGAGAAGGGAUAACGAUAG
[1]
  apparent Kd: 10.2 nM
[2]
  apparent Kd: 9.04 nM

## CUGUCGAUAUCAGGAUAUCGUUUACAUACAUGAGGAUCACCCAUGUAGAUGAUCAGCCUAAUAUACGAGAAGGGAUAUCGAUAG
[1]
  apparent Kd: 9.26 nM
[2]
  apparent Kd: 8.59 nM

## CUGUUACAUGAGGAUCACCCAUGUCAGGAUAUUUCUAUAGCGUCCUGCCGACGCAUAGAAAGAAGGGAUGGUGA
[3]
  apparent Kd: 48.6 nM
[4]
  apparent Kd: 83.8 nM

## CUGUUAUAGGUCCAGAAUUACAACAUGAGGAUCACCCAUGUGCAGGAUAUCGGGUUGAUAGGCGCCGAGAAGGGUAUAGUCACG
[3]
  apparent Kd: 75.8 nM
[4]
  apparent Kd: 70.8 nM

## CUGUUCCGUGUAGGAUAUGCAUAUUCUCAUUAUGCAGAAGGACAUGAGGAUCACCCAUGUAUGUUAUUAUCAUGUGUUACAUGU
[3]
  apparent Kd: 31.4 nM
[4]
  apparent Kd: 163 nM

## CUUAGUAUCUAGGAUAUCUAGUACAUAGUAUCUAGAGAAGGAGAUACAUGAGGAUCACCCAUGUUCUGUGAUCU
[3]
  apparent Kd: 272 nM
[4]
  apparent Kd: 40.4 nM

## CUUAUGUGAGGAUAUCAGUAGUAAAAAAAUAAAAUUACUACUGAGAAGGCACAUGAGGAUCACCCAUGUGCCUC
[3]
  apparent Kd: 14.4 nM
[4]
  apparent Kd: 13.4 nM

## CUUAUGUGAGGAUAUGUACAGAAAAAAAAGGGUGUAACUGUACAGAAGGCACAUGAGGAUCACCCAUGUGCAUU
[3]
  apparent Kd: 60.8 nM
[4]
  apparent Kd: 50.4 nM

## CUUCGACAUGAGGAUCACCCAUGUCAGGAUAUUGUGUAUCGGGUUUUUUACGGAAAGGCGAGAAGGGAUGUGUG
[3]
  apparent Kd: 27.6 nM
[4]
  apparent Kd: 22.3 nM

## CUUCUGUGAGGAUAUGUUAGUUCCCAGCAAAUCGCUGGGAGACAGAAGGCACAUGAGGAUCACCCAUGUGGGCG
[3]
  apparent Kd: 39.2 nM
[4]
  apparent Kd: 221 nM

## CUUCUGUGAGGAUAUUGACCAGUAGCUGACCUAGUACUGGAUGAGAAGGCACAUGAGGAUCACCCAUGUGGCAC
[3]
  apparent Kd: 19.5 nM
[4]
  apparent Kd: 104 nM

## CUUUAGUGAGGAUAUGUGGCUUCGAUCGUGAGAUCGAGGCUACAGAAGGCACAUGAGGAUCACCCAUGUUUCUU
[3]
  apparent Kd: 17.2 nM
[4]
  apparent Kd: 81 nM

## CUUUCGUGAGGAUAUGUGGCUUCGAUCGUAAAAUCGAGGCUACAGAAGGCACAUGAGGAUCACCCAUGUUCCUC
[3]
  apparent Kd: 36.2 nM
[4]
  apparent Kd: 528 nM

## CUUUCGUUAGCAGGAUAUGGACAGGCCUGUCCGUCUUGAGUCAGUAACAUGAGGAUCACCCAUGUCCAGAAGGGCUCGAAGGGA
[3]
  apparent Kd: 17.7 nM
[4]
  apparent Kd: 32.4 nM

## CUUUCUUGCAAGGAUAUGCAAUUUAUUAUUUAUGCAGAAGGUGCUACAUGAGGAUCACCCAUGUUUCUGGGUUU
[3]
  apparent Kd: 146 nM
[4]
  apparent Kd: 208 nM

## CUUUUGUGAGGAUAUCAGUAGUAAAAAAAUAUAAUUACUACUGAGAAGGCACAUGAGGAUCACCCAUGUUCCUC
[3]
  apparent Kd: 36.8 nM
[4]
  apparent Kd: 267 nM

## CUUUUGUGAGGAUAUCAGUAGUAAAUAAAUAAAAUAACUACUGAGAAGGCACAUGAGGAUCACCCAUGUUCCUC
[3]
  apparent Kd: 35.8 nM
[4]
  apparent Kd: 223 nM

## CUUUUGUGAGGAUAUCAGUAGUAUAAAAAUAAAAUUACUACUGAGAAGGCACAUGAGGAUCACCCAUGUUCCUC
[3]
  apparent Kd: 39 nM
[4]
  apparent Kd: 226 nM

## CUUUUGUGAGGAUAUUAGUAGUAAAUAAAUAAAAUUACUAUUGAGAAGGCACAUGAGGAUCACCCAUGUUCCUC
[3]
  apparent Kd: 31.4 nM
[4]
  apparent Kd: 182 nM

## CUUUUGUGAGGAUAUUAGUAGUAAAUAAAUAAAAUUAUUACUGAGAAGGCACAUGAGGAUCACCCAUGUUCCUC
[3]
  apparent Kd: 32.5 nM
[4]
  apparent Kd: 405 nM

## CUUUUGUGAGGAUAUUCGUAGUAGGGUCAUGGCAUUAUUAUGGAGAAGGCACAUGAGGAUCACCCAUGUACCUU
[3]
  apparent Kd: 19.7 nM
[4]
  apparent Kd: 27.5 nM

## GAAAACGCAGAGGAUAUUUCAGAUCAAAGCUGCAAAGAAGGCUGCACAUGAGGAUCACCCAUGUGGUCUUUAAA
[3]
  apparent Kd: 19.3 nM
[4]
  apparent Kd: 202 nM

## GAACAGGGAGGAUAUACAGAUCCUCGUGCCUGCGGACCAAGACAUGAGGAUCACCCAUGUAGAAGGCCCGAAAA
[3]
  apparent Kd: 15.3 nM
[4]
  apparent Kd: 10.5 nM

## GAAGGCUGGUAGAAGGAUCCUCACAUGAGGAUCACCCAUGUAACAGCGGAUAGGAUAUACCGUCUUUCACGUUGGUCUCCCUAA
[1]
  apparent Kd: 370 nM
[2]
  apparent Kd: 25.3 nM

## GAAUUAUUGAUCCAAUUUUACAACAUGAGGAUCACCCAUGUGCAGGAUAUCGUGUGUUUUAUAUUCGAGAAGGGCAAGAACUUU
[3]
  apparent Kd: 141 nM
[4]
  apparent Kd: 300 nM

## GAAUUCGCAUGAGGAUAUGCACUCAUUUCAUGUGCAGAAGGUAUAUCAUUAGACAUGAGGAUCACCCAUGUAUUGGUCAUUAAA
[1]
  apparent Kd: 15.8 nM
[2]
  apparent Kd: 13.9 nM

## GACAAUCUAUCUGAGGAUAUCAUGAAAAAAACAUGAGGAUCACCCAUGUGCAGGAAAACUGCAUAUGAGAAGGCAGAUAGAUUGA
[1]
  apparent Kd: 708 nM
[2]
  apparent Kd: 28.7 nM

## GACACCGUGUAGAAGGACCAGUGCGCUACUAUGGUAGGAUAUACAUGAGGAUCACCCAUGUGACGGCUUUCGGUGGGAGCAGUG
[3]
  apparent Kd: 10.9 nM
[4]
  apparent Kd: 19.8 nM

## GACACUAUGUUUGUCAGAUAGAGAGAGGAUAUGGCUCAUGAGACAUGAGGAUCACCCAUGUAUAAUCAGAAGGCUCGAGUACGA
[1]
  apparent Kd: 11.5 nM
[2]
  apparent Kd: 9.17 nM

## GACAUGAGGAUCACCCAUGUACAGAUAGAGGAACUCUAAUUGAGAAGGGACUUGAAACAAUCAUGUCAGGAUAUCAGUGGCGAC
[1]
  apparent Kd: 86.7 nM
[2]
  apparent Kd: 41 nM

## GACAUUGACAAGAAGGCAAACAUGAGGAUCACCCAUGUUCUGCAUGUAUAUUGAGGAUAUUGCCAAUGCAUGUGGAUCACCCAA
[3]
  apparent Kd: 6.63 nM
[4]
  apparent Kd: 10.8 nM

## GACAUUGACAAGAAGGCAAACAUGAGGAUCACCCAUGUUCUGCAUGUAUAUUGAGGAUAUUGCCAAUGUAUGUGGAUCACCCAA
[3]
  apparent Kd: 6.25 nM
[4]
  apparent Kd: 15.2 nM

## GACGGAUGUAUAGGAUAUGCUGAGGAAUACUCAGCAGAAGGAUACAUGAGGAUCACCCAUGUAAUAAUAAUAAUAAUAACCGUC
[3]
  apparent Kd: 12.4 nM
[4]
  apparent Kd: 27.5 nM

## GACGGUGAUGUAGGAUAUACGCUGGAAUACAGCGUAGAAGGACAUGAGGAUCACCCAUGUAAAGUGUCUCUAAAUAACACCGUC
[3]
  apparent Kd: 21.5 nM
[4]
  apparent Kd: 47.2 nM

## GACUAGGCAGGAUAUACAUGAGGAUCACCCAUGUGUCUGCGUUAAGCACGUGAAGACGGUAGAAGGGCCUUCAC
[3]
  apparent Kd: 11.6 nM
[4]
  apparent Kd: 13.5 nM

## GACUAGUAAGGAUAUCAAGUUCUCCACAUGAGGAUCACCCAUGUCGAUAACCUCUGACAAUGAGAAGGUGCUGACU
[3]
  apparent Kd: 35.1 nM
[4]
  apparent Kd: 31.9 nM

## GACUCUAAGUUUGUCACUUAGAGAGAGGAUAUGGAAAACUUGACAUGAGGAUCACCCAUGUAUAAUCAGAAGGCUCGAGUACGA
[1]
  apparent Kd: 9.95 nM
[2]
  apparent Kd: 8.98 nM

## GACUGCUGAGGAUAUACAUGAGGAUCACCCAUGUGCUUCAGCUACGAGAGUAGCAUUGGUAGAAGGUAGUAGUC
[3]
  apparent Kd: 12.1 nM
[4]
  apparent Kd: 22.1 nM

## GACUGCUGAGGAUAUACAUGAGGAUCACCCAUGUGCUUCAGUAUCGAAAGAUACAUUGGUAGAAGGUAGUAGUC
[3]
  apparent Kd: 11.8 nM
[4]
  apparent Kd: 20.8 nM

## GACUUGGCUACAUGAGGAUCACCCAUGUUUGACUGGAUCGAUCAGGAUAUAGUGAUUUGCAACAAUUAGAAGGGAUAUUUACGG
[1]
  apparent Kd: 49.8 nM
[2]
  apparent Kd: 51.6 nM

## GACUUGUUAGGAUAUCUUACAUUUGCAUCAUAGUAACCUUUGGAGAAGGGACAUGAGGAUCACCCAUGUUUGGA
[3]
  apparent Kd: 40.1 nM
[4]
  apparent Kd: 36.6 nM

## GACUUGUUAGGAUAUCUUACAUUUGCAUCAUAGUAACCUUUGGAGAAGGGACAUGAGGAUCACCCAUGUUUGGU
[3]
  apparent Kd: 62.3 nM
[4]
  apparent Kd: 53.5 nM

## GACUUGUUAGGAUAUCUUACAUUUGCAUCAUAGUUACCAUUGGAGAAGGGACAUGAGGAUCACCCAUGUUUGGU
[3]
  apparent Kd: 40 nM
[4]
  apparent Kd: 39.8 nM

## GACUUUUCUGAGGAUAUUGCAUCACCCGAUCUAUAAGAAGGCAGAACAUGAGGAUCACCCAUGUGGGUUUCUAG
[3]
  apparent Kd: 24.7 nM
[4]
  apparent Kd: 33.6 nM

## GAGAAUACACUCGUCUCCGCUCAACCAGAAGGGCAUGAUAAUAUUACAUGAGGAUCACCCAUGUUGCAGGAUAUGGUGAGCCUC
[1]
  apparent Kd: 141 nM
[2]
  apparent Kd: 58.9 nM

## GAGAUGUGAGGAUAUCUAGACCGCGGAAGAGCCGCAGUCCGAGAGAAGGCACAUGAGGAUCACCCAUGUGAUGA
[3]
  apparent Kd: 33.4 nM
[4]
  apparent Kd: 61.2 nM

## GAGCGAAAGCUCAAUGUCGAUAGCAGAAGGACAUGUAAAAUCAUGAAAACAUGAGGAUCACCCAUGUAGGAUAUGCUAUCGACU
[3]
  apparent Kd: 23 nM
[4]
  apparent Kd: 371 nM

## GAGCGAAAGCUCAAUGUCGAUAGCAGAAGGAUAUGAAAACAUGAAAUAACAUGAGGAUCACCCAUGUAGGAUAUGCUAUCGACU
[3]
  apparent Kd: 7.41 nM
[4]
  apparent Kd: 14 nM

## GAGCGGAUGUCAGGAUAUCGCCGCGUGAAAAGGCGAGAAGGGACAUGAGGAUCACCCAUGUACUCAUAGGGCCAGCUUGGGCUA
[3]
  apparent Kd: 9.71 nM
[4]
  apparent Kd: 29.1 nM

## GAGCGGGAAACAUGAGGAUCACCCAUGUAAUAAGUCCUCAAGUAGGAUAUGCACACGAGAAGUGUGCAGAAGGGCUACCCGGUC
[3]
  apparent Kd: 20.9 nM
[4]
  apparent Kd: 28.8 nM

## GAGCGGGAAACAUGAGGAUCACCCAUGUGAUGUAUCCUCACGUAGGAUAUGCACACGAGAAGUGUGCAGAAGGGCGACCCGGUC
[3]
  apparent Kd: 1100 nM
[4]
  apparent Kd: 1260 nM

## GAGCUAUGAGGAUAUGCAUAUAUGCGGUUUCGUGUGGUACUACAUGAGGAUCACCCAUGUAGAAGGCGUGGCAG
[3]
  apparent Kd: 16 nM
[4]
  apparent Kd: 17.5 nM

## GAGCUAUGAGGAUAUGCAUAUAUGCGGUUUCGUGUGGUACUACAUGAGGAUCACCCAUGUAGAAGGCGUGGCUG
[3]
  apparent Kd: 17.2 nM
[4]
  apparent Kd: 17 nM

## GAGGAGGUAGGAUAUACGAUAAUAUAGGGUAGAUAUAUAACACAUGAGGAUCACCCAUGUAGAAGGACCAGGAG
[3]
  apparent Kd: 34.4 nM
[4]
  apparent Kd: 62.4 nM

## GAGGCCAAAACAUGAGGAUCACCCAUGUGAGUGGUCCGAAUAUAGGAUAUCCACACGAGAAGUGUGGAGAAGGAUAAUGGCGUC
[3]
  apparent Kd: 321 nM
[4]
  apparent Kd: 547 nM

## GAGGCCCAGGAAGGUAGAAUGAGCAGAAGGCAACGAAGCGUGAUCGACAUGAGGAUCACCCAUGUUGAGGAUAUGCGCCUCCAC
[3]
  apparent Kd: 63.1 nM
[4]
  apparent Kd: 178 nM
